Laboratory results: ChEMBL document CHEMBL3108696, “Structure-activity relationships of chromone derivatives toward the mechanism of interaction with and inhibition of breast cancer resistance protein ABCG2” (J Med Chem, 2013)

Experiments:
[1] = biological target: Multidrug resistance-associated protein 1 (Homo sapiens, UniProt P33527); assay: Inhibition of ABCC1 (unknown origin)-mediated calcein-AM efflux expressed in HEK293 cells at 5 uM after 30 mins by flow cytometric analysis; assay type: cell-based; settings: hek293, 0.5 h
Multidrug resistance-associated protein 1, sequence (P33527 whole entry): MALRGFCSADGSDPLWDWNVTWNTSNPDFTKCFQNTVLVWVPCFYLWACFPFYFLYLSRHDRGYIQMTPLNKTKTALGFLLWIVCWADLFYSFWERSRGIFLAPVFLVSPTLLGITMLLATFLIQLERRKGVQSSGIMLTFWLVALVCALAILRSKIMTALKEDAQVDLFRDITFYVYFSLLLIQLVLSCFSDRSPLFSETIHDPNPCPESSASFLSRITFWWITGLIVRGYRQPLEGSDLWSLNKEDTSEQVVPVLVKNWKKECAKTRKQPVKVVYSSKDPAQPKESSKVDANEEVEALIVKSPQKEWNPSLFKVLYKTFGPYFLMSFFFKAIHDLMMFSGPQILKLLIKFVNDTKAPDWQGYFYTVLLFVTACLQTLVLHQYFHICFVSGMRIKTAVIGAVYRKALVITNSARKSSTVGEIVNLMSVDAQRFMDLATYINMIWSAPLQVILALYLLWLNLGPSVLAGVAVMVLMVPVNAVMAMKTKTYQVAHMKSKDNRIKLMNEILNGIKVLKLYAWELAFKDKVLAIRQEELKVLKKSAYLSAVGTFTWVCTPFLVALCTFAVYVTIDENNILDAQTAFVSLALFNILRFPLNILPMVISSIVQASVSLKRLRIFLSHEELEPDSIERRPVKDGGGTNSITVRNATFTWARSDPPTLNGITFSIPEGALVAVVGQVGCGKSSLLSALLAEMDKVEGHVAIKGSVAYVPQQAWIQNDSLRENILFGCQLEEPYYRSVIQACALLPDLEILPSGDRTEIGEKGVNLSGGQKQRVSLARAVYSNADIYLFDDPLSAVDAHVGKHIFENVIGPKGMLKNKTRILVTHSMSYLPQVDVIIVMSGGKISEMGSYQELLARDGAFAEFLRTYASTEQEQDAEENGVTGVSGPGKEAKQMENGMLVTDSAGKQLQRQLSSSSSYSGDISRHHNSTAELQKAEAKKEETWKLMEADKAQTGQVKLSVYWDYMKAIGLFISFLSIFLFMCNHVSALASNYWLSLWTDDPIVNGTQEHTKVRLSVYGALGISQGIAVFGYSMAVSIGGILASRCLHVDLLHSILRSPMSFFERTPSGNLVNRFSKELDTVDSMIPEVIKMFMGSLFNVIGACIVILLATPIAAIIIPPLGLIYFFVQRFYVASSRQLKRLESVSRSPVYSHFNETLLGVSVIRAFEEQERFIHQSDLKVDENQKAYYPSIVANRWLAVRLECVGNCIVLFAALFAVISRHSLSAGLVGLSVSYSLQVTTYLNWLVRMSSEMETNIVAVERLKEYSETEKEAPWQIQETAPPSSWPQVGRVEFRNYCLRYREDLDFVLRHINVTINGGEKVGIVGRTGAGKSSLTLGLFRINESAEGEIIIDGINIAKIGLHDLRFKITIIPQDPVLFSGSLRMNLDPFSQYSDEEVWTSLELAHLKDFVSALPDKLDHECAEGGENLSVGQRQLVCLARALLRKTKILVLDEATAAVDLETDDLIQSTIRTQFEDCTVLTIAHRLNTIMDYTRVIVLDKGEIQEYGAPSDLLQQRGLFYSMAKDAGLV

[2] = biological target: T1, Broad substrate specificity ATP-binding cassette transporter ABCG2 (Homo sapiens, UniProt Q9UNQ0); assay: Inhibition of human ABCG2 expressed in Sf9 insect cell membranes assessed as inhibition of quercetin-stimulated ATPase activity after 30 mins by colorimetric analysis in presence of sodium orthovanadate; settings: for inhibition (INH): human, sf9, 0.5 h
T1 sequence (Q9UNQ0 whole entry): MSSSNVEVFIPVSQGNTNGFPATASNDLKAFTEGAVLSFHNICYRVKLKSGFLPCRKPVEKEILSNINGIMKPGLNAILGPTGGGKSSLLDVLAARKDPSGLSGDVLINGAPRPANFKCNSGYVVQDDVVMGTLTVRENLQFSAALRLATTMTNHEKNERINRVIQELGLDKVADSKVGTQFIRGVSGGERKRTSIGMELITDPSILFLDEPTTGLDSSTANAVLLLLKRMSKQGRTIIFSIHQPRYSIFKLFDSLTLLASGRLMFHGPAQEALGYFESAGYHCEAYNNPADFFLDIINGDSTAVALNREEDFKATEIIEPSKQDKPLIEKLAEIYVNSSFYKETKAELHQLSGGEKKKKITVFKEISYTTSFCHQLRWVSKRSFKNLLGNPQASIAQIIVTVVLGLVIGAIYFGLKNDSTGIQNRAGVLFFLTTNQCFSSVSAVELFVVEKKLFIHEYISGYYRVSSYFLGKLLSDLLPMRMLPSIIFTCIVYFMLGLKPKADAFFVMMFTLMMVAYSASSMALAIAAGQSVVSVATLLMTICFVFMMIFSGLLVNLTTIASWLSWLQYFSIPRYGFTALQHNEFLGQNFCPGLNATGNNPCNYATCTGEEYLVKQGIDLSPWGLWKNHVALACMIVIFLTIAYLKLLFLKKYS
How it was run: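 Quercetin (2 μM)-stimulated vanadate-sensitive ATPase assay on cholesterol-loaded ABCG2 Sf9 membranes (10 μg/sample) in Tris/NaCl buffer, pH 8.0. Compound at 0.01, 0.03, 0.5 and 2 μM. ATP-Mg 3.9 mM, 30 min at 37 °C. Released phosphate read colorimetrically at 880 nm. IC50 estimated as 50% inhibition of initial activity; three independent experiments.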

[3] = biological target: ATP-dependent translocase ABCB1 (Homo sapiens, UniProt P08183); assay: Inhibition of ABCB1 (unknown origin)-mediated rhodamine 123 efflux expressed in mouse NIH/3T3 cells at 5 uM after 30 mins by flow cytometric analysis; assay type: cell-based; settings: nih/3t3, 0.5 h
ATP-dependent translocase ABCB1, sequence (P08183 whole entry): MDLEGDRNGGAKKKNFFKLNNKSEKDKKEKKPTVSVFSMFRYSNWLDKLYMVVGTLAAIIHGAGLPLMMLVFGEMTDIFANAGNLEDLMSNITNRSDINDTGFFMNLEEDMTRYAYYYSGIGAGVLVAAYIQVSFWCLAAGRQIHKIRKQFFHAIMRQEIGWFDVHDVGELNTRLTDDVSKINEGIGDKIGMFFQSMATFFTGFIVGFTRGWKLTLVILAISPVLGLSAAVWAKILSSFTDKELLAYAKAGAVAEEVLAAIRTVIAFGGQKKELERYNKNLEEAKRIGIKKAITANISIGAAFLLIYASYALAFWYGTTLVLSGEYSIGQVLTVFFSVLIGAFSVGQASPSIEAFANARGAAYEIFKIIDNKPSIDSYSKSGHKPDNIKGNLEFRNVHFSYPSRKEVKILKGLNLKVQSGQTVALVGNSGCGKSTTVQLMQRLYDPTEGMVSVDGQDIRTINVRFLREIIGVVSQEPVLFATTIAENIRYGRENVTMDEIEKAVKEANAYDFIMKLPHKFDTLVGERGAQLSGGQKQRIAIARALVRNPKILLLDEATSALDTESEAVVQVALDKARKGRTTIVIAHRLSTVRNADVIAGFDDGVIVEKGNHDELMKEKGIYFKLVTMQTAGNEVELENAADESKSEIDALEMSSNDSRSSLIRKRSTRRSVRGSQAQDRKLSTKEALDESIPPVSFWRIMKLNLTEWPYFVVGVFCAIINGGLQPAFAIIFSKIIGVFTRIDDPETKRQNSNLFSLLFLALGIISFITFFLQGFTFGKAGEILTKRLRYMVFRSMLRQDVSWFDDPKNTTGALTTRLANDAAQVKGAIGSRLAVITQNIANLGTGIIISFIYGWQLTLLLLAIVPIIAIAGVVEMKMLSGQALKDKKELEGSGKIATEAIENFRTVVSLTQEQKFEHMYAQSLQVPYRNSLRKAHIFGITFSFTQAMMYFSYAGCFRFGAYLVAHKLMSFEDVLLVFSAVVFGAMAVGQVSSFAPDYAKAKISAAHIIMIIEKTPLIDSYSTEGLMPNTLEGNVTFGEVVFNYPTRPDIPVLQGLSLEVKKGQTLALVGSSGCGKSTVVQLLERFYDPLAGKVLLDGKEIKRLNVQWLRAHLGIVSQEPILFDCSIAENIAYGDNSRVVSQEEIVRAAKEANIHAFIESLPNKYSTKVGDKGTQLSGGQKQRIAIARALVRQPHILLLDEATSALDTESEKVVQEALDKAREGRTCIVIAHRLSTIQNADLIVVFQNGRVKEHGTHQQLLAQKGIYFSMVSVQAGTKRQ

[4] = biological target: T1, Broad substrate specificity ATP-binding cassette transporter ABCG2; assay: Inhibition of ABCG2 (unknown origin)-mediated mitoxantrone efflux expressed in HEK293 cells after 30 mins by flow cytometric analysis; assay type: cell-based
[5] = biological target: T1, Broad substrate specificity ATP-binding cassette transporter ABCG2; assay: Binding affinity to ABCG2 (unknown origin) expressed in HEK293 cells assessed as modulation of 5D3 binding at 5 uM after 45 mins by flow cytometric analysis relative to Ko143; assay type: cell-based; settings: hek293, 0.75 h
How it was run: (§1)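 5D3 shift assay on ABCG2-transfected HEK293 cells (0.5 × 10^6 cells/tube) in PBS with 0.5% BSA. Compound at 2 or 5 μM plus 5D3 anti-ABCG2 antibody or isotype control (1 μg/mL), 45 min at 37 °C. Anti-mouse Alexa Fluor 488 secondary (3 μg/mL), 30 min at 37 °C. Binding read by flow cytometry, expressed relative to 2 μM Ko143 (100%). Mean ± SD of ≥3 independent experiments.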

ABCG2 [6] = biological target: T2, ABCG2 (Homo sapiens, UniProt Q9UNQ0); assay: Inhibition of ABCG2 (unknown origin)-mediated pheophorbide A efflux expressed in HEK293 cells at 1 to 5 uM after 30 mins by flow cytometric analysis relative to control; assay type: cell-based; settings: HEK293 cells expressing ABCG2, probe pheophorbide A, read-out: Imax
T2 sequence (Q9UNQ0 whole entry): T1 sequence (Q9UNQ0 whole entry)
How it was run: (§2)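 Cells seeded at 1.5 × 10^5 cells/well and grown 48 h were exposed to BODIPY-prazosin (0.2 μM) or pheophorbide A (2 μM) for 30 min at 37 °C with or without compound. After washing and trypsinization, intracellular fluorescence was read by flow cytometry (FL4, ≥10 000 events). Percent inhibition = (C−M)/(Cev−M)×100, where Cev is from ABCG2-negative control cells.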

ABCG2 [7] = biological target: T2, ABCG2; assay: Inhibition of ABCG2 in mitoxantrone-selected human H460 cells assessed as reversal of mitoxantrone-resistance at 1 uM after 72 hrs by MTT assay relative to control; assay type: cell-based; settings: probe mitoxantrone
[8] = biological target: T1, Broad substrate specificity ATP-binding cassette transporter ABCG2; assay: Binding affinity to ABCG2 (unknown origin) expressed in HEK293 cells assessed as modulation of 5D3 binding at 2 uM after 45 mins by flow cytometric analysis relative to Ko143; assay type: cell-based; settings: hek293, 0.75 h; how it was run: as §1
[9] = biological target: T1, Broad substrate specificity ATP-binding cassette transporter ABCG2; assay: Inhibition of ABCG2-mediated mitoxantrone efflux in mitoxantrone-selected human H460 cells after 30 mins by flow cytometric analysis; assay type: cell-based
[10] = biological target: T1, Broad substrate specificity ATP-binding cassette transporter ABCG2; assay: Inhibition of human ABCG2 ATPase activity expressed in Sf9 insect cell membranes at 2 uM after 30 mins by colorimetric analysis relative to basal control in presence of sodium orthovanadate; settings: sf9, 0.5 h
How it was run: (§3)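 Basal vanadate-sensitive ATPase assay on cholesterol-loaded membranes from human ABCG2-expressing Sf9 cells (0.5 mg/mL; 10 μg/sample). Buffer: 50 mM Tris-HCl, 50 mM NaCl, pH 8.0, with azide, ouabain, DTT and EGTA, ± 0.33 mM orthovanadate. Compound at 2 μM, or substrates nilotinib 0.1 μM, quercetin 2 μM, prazosin 20 μM. ATP-Mg 3.9 mM, 30 min at 37 °C. Phosphate read by molybdate/ascorbate at 880 nm.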

ABCG2 [11] = biological target: T2, ABCG2; assay: Inhibition of ABCG2-mediated mitoxantrone efflux in mitoxantrone-selected human H460 cells at 5 to 10 uM after 30 mins by flow cytometric analysis relative to control; assay type: cell-based; settings: probe mitoxantrone, read-out: Imax
ABCG2 [12] = biological target: T2, ABCG2; assay: Inhibition of ABCG2 in mitoxantrone-selected human H460 cells assessed as reversal of mitoxantrone-resistance at 0.2 uM after 72 hrs by MTT assay relative to control; assay type: cell-based; settings: probe mitoxantrone
ABCG2 [13] = biological target: T2, ABCG2; assay: Inhibition of ABCG2 (unknown origin)-mediated mitoxantrone efflux expressed in HEK293 cells at 5 to 10 uM after 30 mins by flow cytometric analysis relative to control; assay type: cell-based; settings: HEK293 cells expressing ABCG2, probe mitoxantrone, read-out: Imax
[14] = biological target: T1, Broad substrate specificity ATP-binding cassette transporter ABCG2; assay: Inhibition of ABCG2 (unknown origin)-mediated BODIPY-prazosin efflux expressed in HEK293 cells at 1 to 5 uM after 30 mins by flow cytometric analysis; assay type: cell-based; settings: hek293, 0.5 h; how it was run: as §2
[15] = biological target: T1, Broad substrate specificity ATP-binding cassette transporter ABCG2; assay: […] expressed in Sf9 insect cell membranes at 20 uM after 30 mins by colorimetric analysis relative to basal control in presence of sodium orthovanadate; settings: sf9, 0.5 h; how it was run: as §3
[16] = biological target: T1, Broad substrate specificity ATP-binding cassette transporter ABCG2; assay: […] expressed in Sf9 insect cell membranes at 0.1 uM after 30 mins by colorimetric analysis relative to basal control in presence of sodium orthovanadate; settings: sf9, 0.5 h; how it was run: as §3

SMILES	inhibition (INH) [1]	IC50 [2]	inhibition (INH) [2]	inhibition (INH) [3]	EC50 [4]	Activity [5]	Emax at 0.5 h (ABCG2 [6])	inhibition at 72 h, 1 µM (ABCG2 [7])	Activity [8]	EC50 [9]	inhibition (INH) [10]	Emax at 0.5 h (ABCG2 [11])	inhibition at 72 h, 0.2 µM (ABCG2 [12])	Emax at 0.5 h (ABCG2 [13])	inhibition (INH) [14]	fold change (FC) [15]	fold change (FC) [16]
COc1ccc2c(CCNC(=O)c3cc(=O)c4c(OCc5ccc(Br)cc5)cccc4o3)c[nH]c2c1	Not Active	290 nM	Dose-dependent effect	Not Active	100 nM	101%	80%	> 72%	96.4%	80 nM	Active	89%	> 50%	97%	Active		
Cn1cc(CCNC(=O)c2cc(=O)c3c(OCc4ccc(Br)cc4)cccc3o2)c2ccccc21	Not Active	1100 nM	Dose-dependent effect	Not Active	300 nM	98%	80%	> 61%	88.7%	220 nM	Active	102%	> 4%	85%	Active		
COc1cc2nc(N3CCN(C(=O)c4ccco4)CC3)nc(N)c2cc1OC [PRAZOSIN]																2.4	
Cc1cn(-c2cc(NC(=O)c3ccc(C)c(Nc4nccc(-c5cccnc5)n4)c3)cc(C(F)(F)F)c2)cn1 [NILOTINIB]																	3.2
